# PubChem BioAssay AID588557 (Sanford-Burnham Center for Chemical Genomics, 2011)
# pIC50: −log10 of the molar value. Active and inactive are the calls of the source.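 Rule for the calls: active = cytotoxic IC50, the dose that kills half the cells, at 20 µM or lower; inactive = the rest.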
# Tested on: CHO-CHOP cells viability, ATPLite luminescence, 6 h
# Assay: CHO-CHOP cell viability loss – 6 h exposure, ATPLite luminescence, cytotoxicity control for UPR apoptotic arm activator project, SAR follow-up (AID 588557)
# In short: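 Test system: CHO-CHOP reporter cells | Quantity: 500 cells/well | Medium: F12 plus 10% FBS | Dosing: Dose response, DMSO ≤1% final | Times: 16–18 h pre-dosing growth, then 6 h exposure at 37 °C | Signal: ATP luminescence with ATPLite 1-Step reagent | Benchmarks: Tunicamycin 10 µg/mL final as positive control, DMSO alone as negative control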
Structure (SMILES),pIC50,IC50
O=C(Nc1nc2ccc(F)cc2s1)c1ccccn1,5.34,
O=C(Nc1ccc(S(=O)(=O)N2CCC(Cl)CC2)cc1)c1ccc([N+](=O)[O-])o1,,> 80 µM (inactive)
O=C(Nc1ccc(S(=O)(=O)N2CCC3(CCCCC3)CC2)cc1)c1ccc([N+](=O)[O-])o1,,> 80 µM (inactive)
O=C(Nc1nc2c(F)ccc(F)c2s1)c1ccccn1,,23.6 µM (inactive)
O=C(Nc1ccc(S(=O)(=O)N2CCNCC2)cc1)c1ccc([N+](=O)[O-])o1,,> 80 µM (inactive)
O=C(Nc1ccc(S(=O)(=O)N2CCC(O)CC2)cc1)c1ccc([N+](=O)[O-])o1,,> 80 µM (inactive)
CC1CN(S(=O)(=O)c2ccc(NC(=O)c3ccc([N+](=O)[O-])o3)cc2)CC(C)O1 (stereo not given),,> 80 µM (inactive)
O=C(Nc1nc2c(F)cc(F)cc2s1)c1ccccn1,5.02,
Cc1cc(C)c2nc(NC(=O)c3ccccn3)sc2c1,4.79,
O=C(Nc1nc2c(F)cccc2s1)c1ccccn1,5.35,
O=C(Nc1ccc(S(=O)(=O)N2CCOCC2)cc1)c1ccc([N+](=O)[O-])s1,,> 80 µM (inactive)
O=C(Nc1nc2ccc(Cl)cc2s1)c1ccccn1,5.42,
O=C(Nc1ccc(S(=O)(=O)N2CCCCC2)cc1)c1ccc([N+](=O)[O-])o1,,> 80 µM (inactive)
CC1(C)CCN(S(=O)(=O)c2ccc(NC(=O)c3ccc([N+](=O)[O-])o3)cc2)CC1,,> 80 µM (inactive)
CC1CCN(S(=O)(=O)c2ccc(NC(=O)c3ccc([N+](=O)[O-])o3)cc2)CC1,,> 80 µM (inactive)
O=C(Nc1nc2cccc(F)c2s1)c1ccccn1,5.15,
O=C(Nc1ccc(S(=O)(=O)N2CCOCC2)cc1)c1ccc([N+](=O)[O-])o1,,> 80 µM (inactive)
CC(C)(C)C1CCN(S(=O)(=O)c2ccc(NC(=O)c3ccc([N+](=O)[O-])o3)cc2)CC1,,> 80 µM (inactive)
O=C(Nc1ccc(S(=O)(=O)N2CCCC2)cc1)c1ccc([N+](=O)[O-])o1,,74.6 µM (inactive)
O=C(Nc1nc2cc(F)cc(F)c2s1)c1ccccn1,5.05,
O=C(Nc1ccc(S(=O)(=O)N2CCC(F)CC2)cc1)c1ccc([N+](=O)[O-])o1,,> 80 µM (inactive)
O=C(Nc1nc2cc(F)ccc2s1)c1ccccn1,5.57,
O=C(Nc1nc2ccc(F)c(F)c2s1)c1ccccn1,4.87,
O=C(Nc1nc2c(F)c(F)ccc2s1)c1ccccn1,4.82,
O=C(Nc1ccc(S(=O)(=O)c2ccccc2)cc1)c1ccc([N+](=O)[O-])o1,,> 80 µM (inactive)
O=C(Nc1ccc(S(=O)(=O)C2CCOCC2)cc1)c1ccc([N+](=O)[O-])o1,,> 80 µM (inactive)
O=C(Nc1nc2ccc(C(F)(F)F)cc2s1)c1ccccn1,5.33,
O=C(Nc1ccc(S(=O)(=O)C2CCCCC2)cc1)c1ccc([N+](=O)[O-])o1,,> 80 µM (inactive)
O=C(Nc1nc2cc(F)c(F)cc2s1)c1ccccn1,5.08,
O=C(Nc1nc2c(Cl)cc(Cl)cc2s1)c1ccccn1,,> 80 µM (inactive)
